Key:
Assay type in all cases: ADME, organism-based
[1] = Terminal half life in C57BL/6 mouse plasma at 30 mg/kg, ip; details: mouse, in vivo
Method in brief: (§1)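 Male C57BL/6 mice, single intraperitoneal 30 mg/kg dose, N=3. Plasma, liver and lung concentrations followed over time to give concentration-time profiles, from which Tmax, Cmax, terminal t1/2, AUClast and AUCINF were derived.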

[2] = Drug level in C57BL/6 mouse lung at 30 mg/kg, ip measured at 48 hrs; details: in vivo
Method in brief: (§2)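 Male C57BL/6 mice received a single intraperitoneal dose of 30 mg/kg (N=3). Compound concentrations were followed over time in plasma, liver and lung. Tmax, Cmax, terminal t1/2, AUClast and AUCINF were derived from the mean concentration-time profiles.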

[3] = Tmax in C57BL/6 mouse liver at 30 mg/kg, ip; method in brief: as §1
[4] = Drug level in C57BL/6 mouse lung at 30 mg/kg, ip measured at 12 hrs; details: in vivo; method in brief: as §2
[5] = Drug level in C57BL/6 mouse plasma at 30 mg/kg, ip measured at 3 hrs; method in brief: as §1

COc1cc(-c2ccnc3c2c(C)nn3-c2ccc(C(F)(F)F)cc2)ccc1O
beta t1/2 [1]: 276 min | Drug uptake [2]: 15 nmol/kg | Tmax [3]: 15 min | Drug uptake [4]: 1741 nmol/kg | concentration at 3 h [5]: 1.73 µM

Source: ChEMBL document CHEMBL4316619 (Bioorg Med Chem Lett, 2019)
